Source: ChEMBL document CHEMBL1926568, “Synthesis, biological evaluation and mechanistic studies of totarol amino alcohol derivatives as potential antimalarial agents” (Bioorg Med Chem, 2012)
Activity calls are given as the source filed them. The rule behind the calls is not given here.

Columns and labels:
CHO = experiment: Cytotoxicity against CHO cells after 48 hrs by MTT assay; assay type: cell-based; details: Cricetulus griseus
Summary of the method: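 CHO cells in DMEM:Ham's (1:1) with 10% heat-inactivated FCS and gentamicin, 37 °C, 5% CO2; 1×10^4 cells/well seeded 24 h, then serial dilutions from DMSO stocks (100–0.01 µg/ml) for 48 h, with medium and DMSO controls.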

Plasmodium falciparum [1] = experiment: Antiplasmodial activity against chloroquine-sensitive Plasmodium falciparum D10 after 48 hrs by lactate dehydrogenase assay; assay type: functional, organism-based; details: D10, 48 h
Summary of the method: (§1)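 P. falciparum D10 (CQ-sensitive) and K1 (CQ-resistant) kept in continuous in vitro culture, synchronized with 5% D-sorbitol at ring stage when needed; growth read by parasite lactate dehydrogenase assay; each compound run in duplicate on two separate occasions.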

Plasmodium falciparum [2] = experiment: Antiplasmodial activity against chloroquine-resistant Plasmodium falciparum K1 after 48 hrs by lactate dehydrogenase assay; assay type: functional, organism-based; details: K1, 48 h; summary of the method: as §1
[3] = Selectivity index, ratio of IC50 for CHO cells to IC50 for chloroquine-sensitive Plasmodium falciparum D10; assay type: toxicity, cell-based; details: hamster, CHO cells (cytotoxicity) versus Plasmodium falciparum D10; read-out: Ratio IC50
Plasmodium falciparum [4] = experiment: Resistance index, ratio of IC50 for chloroquine-resistant Plasmodium falciparum K1 to IC50 for chloroquine-sensitive Plasmodium falciparum D10; assay type: functional
Summary of the method: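 Resistance index computed as IC50 (K1)/IC50 (D10), both from the pLDH assay, each run in duplicate on two separate occasions.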

[5] = Selectivity index, ratio of IC50 for CHO cells to IC50 for chloroquine-resistant Plasmodium falciparum K1; assay type: toxicity, cell-based; details: hamster, CHO cells (cytotoxicity) versus Plasmodium falciparum K1; read-out: Ratio IC50
[6] = Cytotoxicity in un-parasitized erythrocytes assessed as morphological changes at 6.25 ug/ml after 48 hrs by phase contrast microscopy; assay type: cell-based; details: erythrocyte
Summary of the method: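 Unparasitized erythrocytes (hematocrit 2%) held 48 h with 6.25 µg/ml compound (diluted from 100 µg/ml stocks), then fixed with 1% glutaraldehyde in paraformaldehyde; cell shape of 20 µl samples examined by phase-contrast light microscopy at ×1000.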

Erythrocyte [7] = experiment: Induction of [3H]-chloroquine accumulation in erythrocytes infected with chloroquine-resistant Plasmodium falciparum K1 trophozoites at 1 ug/ml pre-incubated for 15 mins before exposure to [3H]-chloroquine measured after 1 hr by liquid scintillation counting relative to control; assay type: functional, cell-based
Summary of the method: (§2)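 Synchronized K1-infected erythrocytes at trophozoite stage (1% hematocrit, 5% parasitemia) preincubated with test compound 15 min at 37 °C, then 4 nM 3H-CQ for 1 h at 37 °C; cells spun through dibutylphthalate, pellet digested and counted by liquid scintillation; accumulation expressed relative to untreated control; verapamil 5 µM positive control.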

Plasmodium falciparum [8] = experiment: Antiplasmodial activity against Plasmodium falciparum schizonts assessed as parasitemia at IC50 concentration treated until all schizonts had burst and invasion was assumed to have occurred by Giemsa staining-based microscopy (reference value: 8.83%); assay type: functional
Plasmodium falciparum [9] = experiment: Antiplasmodial activity against Plasmodium falciparum schizonts assessed as change in parasitemia at IC50 concentration treated until all schizonts had burst and invasion was assumed to have occurred by Giemsa staining-based microscopy relative to control; assay type: functional
Erythrocyte [10] = experiment: Induction of [3H]-chloroquine accumulation in erythrocytes infected with chloroquine-resistant Plasmodium falciparum K1 trophozoites at 5 uM pre-incubated for 15 mins before exposure to [3H]-chloroquine measured after 1 hr by liquid scintillation counting relative to control; assay type: functional; summary of the method: as §2

Structure (SMILES) | IC50 (CHO) | IC50 (Plasmodium falciparum [1]) | IC50 (Plasmodium falciparum [2]) | selectivity ratio [3] | Ratio IC50 (Plasmodium falciparum [4]) | selectivity ratio [5] | Activity [6] | Activity (Erythrocyte [7]) | Activity (Plasmodium falciparum [8]) | Activity (Plasmodium falciparum [9]) | fold change (FC) (Erythrocyte [10])
CCN(CC)CC(O)COc1ccc2c(c1C(C)C)CC[C@H]1C(C)(C)CCC[C@]21C (stereo partly specified) | 7.73 µM | 0.61 µM | 0.63 µM | 12.7 | 1.04 | 12.2 |  |  |  |  | 
c1ccc2c(OCC3CO3)cccc2c1 (stereo unspecified) |  | > 100 µM |  |  |  |  |  |  |  |  | 
OC(COc1cccc2ccccc12)CN1CCN(c2ccccc2Cl)CC1 (racemic) |  | > 100 µM |  |  |  |  |  |  |  |  | 
CN1CCN(CC(O)COc2cccc3ccccc23)CC1 (racemic) | 261 µM | 41.8 µM | 7.23 µM | 6.2 | 0.17 | 36.1 |  |  |  |  | 
CCOc1ccccc1N1CCN(CC(O)COc2ccc3c(c2C(C)C)CC[C@H]2C(C)(C)CCC[C@]32C)CC1 (stereo partly specified) | 183 µM | 1.62 µM | 1.01 µM | 113 | 0.62 | 181 |  |  |  |  | 
CN1CCN(CC(O)COc2ccccc2)CC1 (racemic) |  | > 100 µM |  |  |  |  |  |  |  |  | 
Oc1cccc2ccccc12 [1-NAPHTHOL] |  | 56.5 µM |  |  |  |  |  |  |  |  | 
CC(C)c1c(OCC(O)CN2CCCCC2)ccc2c1CC[C@H]1C(C)(C)CCC[C@]21C (stereo partly specified) | 2.99 µM | 1.08 µM | 0.75 µM | 2.8 | 0.7 | 4 |  |  |  |  | 
CC(C)c1c(OCC(O)CN2CCN(C)CC2)ccc2c1CC[C@H]1C(C)(C)CCC[C@]21C (stereo partly specified) | 3.73 µM | 1.36 µM | 1.39 µM | 2.7 | 1.03 | 2.7 | Toxic | Active |  |  | 
CC(C)c1c(OCC(O)CN2CCN(c3ccccc3Cl)CC2)ccc2c1CC[C@H]1C(C)(C)CCC[C@]21C (single isomer, unassigned) | 186 µM | 3.25 µM | 0.94 µM | 57.3 | 0.23 | 207 |  |  |  |  | 
Oc1ccccc1 [PHENOL] |  | > 100 µM |  |  |  |  |  |  |  |  | 
CC(C)c1c(OCC(O)CN2CCOCC2)ccc2c1CC[C@H]1C(C)(C)CCC[C@]21C (mixture of isomers) | 5.61 µM | 2.07 µM | 0.56 µM | 2.7 | 0.27 | 10 |  |  |  |  | 
CC(C)c1c(OCC(O)CN2CCN(c3ccnc4cc(Cl)ccc34)CC2)ccc2c1CC[C@H]1C(C)(C)CCC[C@]21C (single isomer, unassigned) | 94.2 µM | 1.42 µM | 0.93 µM | 67.3 | 0.64 | > 100 |  |  |  |  | 
OC(CNCc1ccccc1)COc1ccc2ccccc2c1 (racemic) | 123 µM | 6.77 µM | 13.5 µM | 18.2 | 2 | 9.1 |  |  |  |  | 
CC(C)c1c(O)ccc2c1CC[C@H]1C(C)(C)CCC[C@]21C [TOTAROL] | 170 µM | 11.8 µM | 11.7 µM | 14.5 | 0.99 | 14.6 |  |  |  |  | 
CC(C)NCC(O)COc1ccc2c(c1C(C)C)CC[C@H]1C(C)(C)CCC[C@]21C (stereo partly specified) | 1.28 µM | 1.05 µM | 0.17 µM | 1.2 | 0.14 | 8.7 | Non-toxic |  | 5.43% | -3.4% | 
CC(C)c1c(OCC2CO2)ccc2c1CC[C@H]1C(C)(C)CCC[C@]21C (stereo partly specified) |  | 10.3 µM | 14 µM |  | 1.36 |  |  |  |  |  | 
OC(CNCc1ccccc1)COc1cccc2ccccc12 (racemic) | 8.27 µM | 5.18 µM | 0.73 µM | 1.6 | 0.14 | 11.2 |  |  | 10.24% | 1.41% | 
CC(C)c1c(OCC(O)CNCc2ccccc2)ccc2c1CC[C@H]1C(C)(C)CCC[C@]21C (stereo partly specified) | 14.4 µM | 6.47 µM | 0.65 µM | 2.2 | 0.1 | 22.3 | Non-toxic |  | 8.31% | -0.52% | 
CC(C)NCC(O)COc1cccc2ccccc12 (racemic) [PROPRANOLOL] |  |  |  |  |  |  |  |  | 5.35% | -3.48% | 
c1ccc(OCC2CO2)cc1 (stereo unspecified) |  | 77 µM |  |  |  |  |  |  |  |  | 
Oc1ccc2ccccc2c1 [BETANAPHTHOL] |  | > 100 µM |  |  |  |  |  |  |  |  | 
CN1CCN(CC(O)COc2ccc3ccccc3c2)CC1 (racemic) | 149 µM | 42.9 µM | 8.21 µM | 3.5 | 0.19 | 18.1 |  |  |  |  | 
CC(C)c1c(OCC(O)CN2CCN(c3ccccc3)CC2)ccc2c1CC[C@H]1C(C)(C)CCC[C@]21C (stereo partly specified) | 105 µM | 2.56 µM | 1.81 µM | 41.2 | 0.71 | 58.1 |  |  |  |  | 
COc1ccc(CCN(C)CCCC(C#N)(c2ccc(OC)c(OC)c2)C(C)C)cc1OC (stereo unspecified) |  |  |  |  |  |  |  |  |  |  | >3
CC(C)c1c(OCC(O)CN2C(=O)c3ccccc3C2=O)ccc2c1CC[C@H]1C(C)(C)CCC[C@]21C (stereo partly specified) |  | 9.55 µM | 48.3 µM |  | 5.06 |  |  |  |  |  | 
